System: SHRSP
Assay: Stroke‐prone spontaneously hypertensive rats
Format: in vivo, rat
Settings: 30 mg·kg^−1 p.o. daily
How it was run: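 SHRSP rats on stroke-prone diet with high-salt intake, n = 30 per group, received daily oral 0.2% HPMC vehicle or test compound at 30 mg·kg−1 in 0.2% HPMC (4 ml·kg−1). Normal-diet, tap-water controls (n = 10) received vehicle. Dosing continued until about half of either treated group had died; surviving rats' brains were examined histologically.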

`CN(C(=O)n1cnc(-c2ccc[n+]([O-])c2)c1)C1CCCCC1` [BIA 10‐2474, 3‐(1‐(cyclohexyl (methyl)carbamoyl)‐1H‐imidazol‐4‐yl)pyridine 1‐oxide] was tested, and the “effect on mortality rate compared with vehicle” value (log‐rank test P = .1882) was “no effect” and the “surviving rats with haemorrhage in the hippocampus and dorsal cortex” value (vehicle three of the 14) was “Three of the 17”.

— PMC7161550 (British Journal of Pharmacology, 2020)
